Compound activity from PubChem BioAssay.
Sampled rows, rich in hits. Any-hit rate of the full collection: about 2.9%.
SIRT5 block: sirtuin-5 (human) deacylase inhibition; Q9NXA8; Purified SirT5, succinyl-peptide AMC, trypsin-coupled fluorescence; inhibition, % at 15 µM; 330,000 compounds, 1.1% hits; in the data active = inhibition above about 15%; inconclusive = no clear call, values can overlap the other calls
Target sequence (Q9NXA8 whole entry, looked up): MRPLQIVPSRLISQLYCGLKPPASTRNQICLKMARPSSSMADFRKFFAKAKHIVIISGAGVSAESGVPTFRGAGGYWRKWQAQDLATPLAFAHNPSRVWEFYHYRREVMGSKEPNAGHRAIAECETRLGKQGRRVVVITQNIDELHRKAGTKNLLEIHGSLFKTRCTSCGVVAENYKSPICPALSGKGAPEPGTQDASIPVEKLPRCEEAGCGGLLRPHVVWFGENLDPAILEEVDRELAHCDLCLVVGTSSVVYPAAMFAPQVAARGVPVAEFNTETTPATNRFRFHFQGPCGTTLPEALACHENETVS
DENV2 CPE: DENV2-induced cell death inhibition; 350,000 compounds, 1.7% hits; CPE inhibition, % at 9.99 µM; DENV2-infected cells, cytopathic effect rescue, plate reader; in the data active = CPE inhibition above about 20%, passing the limit was not always enough; inconclusive = no clear call, values can overlap the other calls; tested in BHK-21 cells
E-selectin induc: induces E-selectin expression in human endothelial cells; 260,000 compounds, 0.37% hits; HUVEC E-selectin immunofluorescence imaging; normalized: neutral wells 0, TNF-alpha wells 100; activation, % at 7.58 µM; AID 686992;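 active = mean E-selectin-positive cell signal at least 10% of the positive control, reached in at least 60% of replicates, without over 20% cell loss; inconclusive = no rule given, readout overlaps actives, possibly toxicity-flagged; inactive = the rest, including those meeting only one limit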
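Material: HUVEC primary endothelial cells; Amount: 3,000 cells per well; Dosing: single concentration; Medium: EGM-2 growth medium on 0.1% gelatin-coated wells; Read-out basis: percent E-selectin-positive cells; Signal: immunofluorescence imaging; Control set: TNF-alpha, DMSO.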
Large screens that a line does not name were inactive.

CC(C)C#Cc1ccc2c(c1)O[C@@H](CN(C)Cc1ccccc1)[C@@H](C)CN([C@@H](C)CO)S2(=O)=O	SIRT5 block 16.9
CC1(CC(=O)Nc2ccccc2)NC(=S)N(c2ccccc2)N1 (stereo not drawn)	none
Cc1ccc(N(C(=O)CNC(=O)c2ccco2)C(C(=O)NC2CCCC2)c2ccncc2)cc1C (stereo not drawn)	none (no result: E-selectin induc)
C=CCn1c(CCSCc2ccccc2)n[nH]c1=S	none
CN(C)CC#Cc1ccc([C@H]2[C@@H](CO)N3C(=O)CN(C(=O)Cc4ccccc4)C[C@@H]23)cc1	none
COc1ccc(NC(=O)N(C)C[C@H]2Oc3ccc(NS(=O)(=O)c4ccccc4)cc3CC(=O)N([C@@H](C)CO)C[C@@H]2C)cc1	none
COc1ccc(C)cc1NC(=O)COC(=O)C1COc2ccccc2O1 (stereo not drawn)	none (no result: E-selectin induc)
Nc1ccccc1Nc1cc(-c2ccccc2)nn1-c1cccc(Cl)c1	DENV2 CPE 20.3 (no result: E-selectin induc)
CN1CCN(C(=O)C[C@@H]2C[C@H]3c4cc(NC(=O)NC5CCCCC5)ccc4O[C@H]3[C@H](CO)O2)CC1	none
CN(C(=O)CCc1nnc(CCCCc2ccccc2)o1)C1CC(C)(C)NC(C)(C)C1	SIRT5 block 26.9 (no result: E-selectin induc)
CCC(C(N)=O)N1C(=O)C2C3CCC(C3)C2C1=O (stereo not drawn)	none (no result: E-selectin induc)
O=c1c2ccccc2nc2c3ccccc3c(NCCO)nn12	DENV2 CPE 73.1 (no result: SIRT5 block)
COc1ccc(S(=O)(=O)Nc2ccc3c(c2)C(=O)N([C@@H](C)CO)C[C@H](C)[C@H](CN(C)Cc2ccc(Cl)c(Cl)c2)O3)cc1	none
C[C@H]1CN([C@@H](C)CO)C(=O)c2cc(NC(=O)Nc3ccc(C(F)(F)F)cc3)ccc2O[C@H]1CN(C)Cc1ccncc1	DENV2 CPE 21 (no result: E-selectin induc)
O=C(COc1ccccc1)OCC(=O)c1c[nH]c2ccccc12	none
COCC(=O)N1CCCCN2[C@H](CO)[C@H](c3ccc(-c4ccc(F)cc4)cc3)[C@H]2C1	none
c1ccc(-c2nc(C3CCCCC3)c3sccc3n2)cc1	none (no result: SIRT5 block)
CO[C@@H]1CN(C)C(=O)c2ccc(NC(=O)Nc3cc(F)ccc3F)cc2OC[C@@H](C)N(C(=O)c2ccccn2)C[C@@H]1C	none (no result: SIRT5 block)
C[C@H](CO)N1C[C@H](C)[C@H](CN(C)C(=O)NC2CCCC2)Oc2ncc(C3=CCCCC3)cc2C1=O	none
Fc1ccc(-c2csc(-c3ccccn3)n2)cc1F	none
CCc1cc(Cn2nc(C(=O)O)cc2-c2ccccc2)on1	none
COc1ccc(NC(=O)Nc2ccc3c(c2)C(=O)N([C@H](C)CO)C[C@@H](C)[C@@H](CN(C)Cc2ccc(C(=O)O)cc2)O3)cc1	none
CCOc1ccccc1N1CCN(C(=S)NC(=O)C23CC4CC(CC(C4)C2)C3)CC1	none (no result: SIRT5 block, E-selectin induc)
C[C@H](CO)N1C[C@H](C)[C@@H](CN(C)Cc2ccc(C(F)(F)F)cc2)OCCCC[C@H](C)Oc2ccc(NS(=O)(=O)c3cn(C)cn3)cc2C1=O	none
N#Cc1c(SCC(=O)Nc2nncs2)sc2c(O)cc(=O)[nH]c12	SIRT5 block 43.2 (no result: E-selectin induc)
O=C(Nc1nc(-c2ccco2)c(-c2ccco2)s1)c1c(F)cccc1Cl	none (no result: E-selectin induc)
COC(=O)C[C@@H]1CC[C@H]2[C@H](COc3ccc(NC(=O)c4cnccn4)cc3C(=O)N2C)O1	none
C[C@@H]1CN([C@@H](C)CO)C(=O)Cc2cc(NC(=O)C3CC3)ccc2O[C@@H]1CN(C)C(=O)Nc1ccccc1	DENV2 CPE inconclusive, E-selectin induc inconclusive
O=C(C[C@@H]1CC[C@H]2[C@@H](COC[C@H](O)CN2S(=O)(=O)c2cccc(F)c2)O1)Nc1ccc(-c2ccccc2)cc1	none
CCS(=O)(=O)N1CCCCN2[C@H](C1)[C@@H](c1ccc(C#Cc3ccccn3)cc1)[C@@H]2CO	DENV2 CPE inconclusive
CCCC#Cc1ccc2c(c1)O[C@@H](CN(C)C(=O)c1ccncc1)[C@H](C)CN([C@@H](C)CO)S2(=O)=O	E-selectin induc 118
O=C(N/N=C(/c1ccccc1)c1ccncc1)c1ccc2c(c1)OCO2	none
CC(C)CN(C[C@@H]1N[C@@H](CO)[C@@H]1c1ccccc1)C(=O)CN(C)C	DENV2 CPE 40
COc1ccc2c3c(n(C)c2c1)[C@@H](CO)N(C(=O)C1CCOCC1)CC31CN(C(=O)C2CC2)C1	none
CN(C(=O)c1cccc(NC(=O)Cc2ccc(NC(=O)C3CCN(C(=O)C4CCC4)CC3)cc2)c1)C1CC1	SIRT5 block 23.3
Cc1noc(C)c1S(=O)(=O)Nc1cccc2c1O[C@@H](CN(C)Cc1ccc(C(F)(F)F)cc1)[C@@H](C)CN([C@@H](C)CO)C2=O	none
COc1ccc(C(=O)NCCNC(=O)c2cnccn2)cc1	none (no result: E-selectin induc)
C[C@H](CO)N1C[C@H](C)[C@@H](CN(C)Cc2ccccc2C(F)(F)F)OCc2ccccc2-c2ccccc2C1=O	SIRT5 block 30 (no result: E-selectin induc)
COc1ccc2c3c(n(C)c2c1)[C@H](CO)N(C(=O)C1CCOCC1)CC31CN(C(=O)C2CC2)C1	DENV2 CPE 22
C[C@@H]1CN([C@@H](C)CO)C(=O)Cc2cc(NC(=O)CCCCCC(=O)Nc3ccccc3N)ccc2O[C@@H]1CN(C)Cc1ccc(Oc2ccccc2)cc1	SIRT5 block 26.0, DENV2 CPE inconclusive
C[C@@H]1CN([C@H](C)CO)C(=O)c2cc(-c3ccc(C#N)cc3)cnc2O[C@@H]1CN(C)C(=O)CN(C)C	none
